Source: publication PMC9660540 (Clinical Cancer Research, 2022)
Read-outs that look alike come from different tables or passages of the source.

What was measured:
[1] = tested on: colorectal cancer (IO-naïve); assay: Tumor response; format: in vivo, human
[2] = tested on: CYP1A2; details: clinical drug–drug interaction study with fluvoxamine; ref [34]; cited from earlier work
[3] = Dose-limiting toxicity and RP2D, phase Ia dose escalation; format: in vivo, human
Summary of the method: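 Phase Ia used Bayesian logistic regression–guided escalation of the oral nanosuspension, with or without durvalumab; capsule cohorts took 75, 150 or 200 mg once daily. A DLT was non-disease-related toxicity before day 21 (monotherapy) or end of cycle 2 (combination), e.g. grade ≥4 neutropenia >7 days or grade ≥3 nonhematologic toxicity.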

[4] = tested on: metastatic castration-resistant prostate cancer (mCRPC); assay: Tumor response; format: in vivo, human
[5] = tested on: metastatic castration-resistant prostate cancer (mCRPC); assay: PSA response in patients with mCRPC; format: in vivo, human
[6] = tested on: intratumoral adenosine signaling; details: ref [12], cited from earlier work
[7] = tested on: metastatic castration-resistant prostate cancer (mCRPC); format: in vivo, human
Summary of the method: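 For the signature, baseline whole-blood RNA (PAXgene) was hybridized (25–100 ng) to a 770-gene NanoString panel and ComBat batch-corrected. The score was the median of normalized log2 expression of 14 adenosine genes; the cohort median split high from low.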

## Cc1cc(-c2nnc(N)nc2-c2ccc(F)cc2)cc(Cl)n1 [AZD4635]
[1]
  Best response of stable disease (SD) after a minimum of 2 cycles: 9 (45.0%) n (%)
[2]
  Metabolism: primarily metabolized by CYP1A2
[3]; capsule formulation, doses of up to 200 mg
  DLTs: no DLTs
[3]; phase Ia, nanosuspension monotherapy 75 mg or 100 mg once daily
  Patients with a DLT: No patients
[3]; phase Ia, nanosuspension monotherapy 125 mg twice daily, out of 3 patients
  Patients with DLTs: 2
[4]; mCRPC
  Disease control rate (DCR; CR, PR, or SD for at least 22 weeks): 18.0%
[4]; mCRPC responders, monotherapy and plus durvalumab together
  Duration of response: 2.3 to 34.0 months
[4]; mCRPC, responders/evaluable
  Tumor responses: 2/39
[4]; mCRPC, tumor response–evaluable population
  Confirmed PR: 2 patients
[5]
  Confirmed PSA responses: 3.3%
  PSA50 response: 5.0%
[5]; responders/evaluable
  Prostate-specific antigen responses: 3/60
[6]; among the 5 patients with decreased adenosine signaling
  Patients with concordant increases in gene-expression signatures of cytolytic activity and IFNG signaling: 4 patients
[6]; nanosuspension 75 or 100 mg, 2 weeks of monotherapy, of 7 patients
  Patients in whom intratumoral adenosine signaling decreased: 5 patients
[7]
  Median PFS: 10.1 weeks
  PFS probability at 24 weeks: 24.2%
[7]; AZD4635 monotherapy or plus durvalumab, high blood-adenosine signature
  PFS probability at 24 weeks: 48.9%
[7]; AZD4635 monotherapy or plus durvalumab, low blood-adenosine signature
  PFS probability at 24 weeks: 20.6%
